# DNMT1 block – blocks human DNA methyltransferase DNMT1; P26358; DNMT1 molecular beacon, Hinp1I cleavage, fluorescence; inhibition (reported as % activation of signal), % at 10 µM; actives 0.83% (n = 360,000); in the data active = inhibition above about 50%
# STEP inh – STEP (human) phosphatase inhibition. P54829. recombinant STEP, OMFP fluorogenic substrate, fluorescence. inhibition, % at 20 µM. actives 0.25% (n = 360,000);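 active = inhibition at 20 µM, scaled per plate between control wells, above about 37%, limit read from the data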
#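 Assay system: isolated STEP enzyme / Timing: 20 min at room temperature, dark / Doses: 20 µM, 1% DMSO / Technique: fluorescence intensity, excitation 480 nm, emission 540 nm / Reagent: fluorogenic phosphatase substrate OMFP at 25 µM final / Measure: percent inhibition scaled to no-enzyme and uninhibited-enzyme controls, plate-pattern corrected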
# LMPTP inh – LMPTP (human) inhibition | AID 651560 | actives 0.22% (n = 360,000) | recombinant LMPTP-A, OMFP fluorogenic substrate, fluorescence intensity | inhibition, % at 20 µM;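 active = compounds that cut the enzyme signal by at least half of the control window in the single-dose screen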
# Target sequence (P24666 whole entry, looked up): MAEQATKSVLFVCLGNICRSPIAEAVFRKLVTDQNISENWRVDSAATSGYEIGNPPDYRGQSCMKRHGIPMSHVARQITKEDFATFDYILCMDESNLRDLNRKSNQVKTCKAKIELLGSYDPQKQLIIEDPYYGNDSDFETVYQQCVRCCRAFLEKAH
#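 Test system: LMPTP-A phosphatase enzyme. Amount: LMPTP-A at 0.625 nM final in the reaction. Reagent: OMFP substrate, 400 µM final. Times: 50 min at room temperature. Signal: endpoint fluorescence intensity from OMFP dephosphorylation. Read-out basis: % inhibition. Benchmarks: no-enzyme and uninhibited controls.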
# SUMO1 PPI mod – SUMO1-SIM interaction modulation | SUMO1 binding to a labelled peptide, TR-FRET, 1 h | P63165 | inhibition, % at 20 µM | actives 0.33% (n = 360,000) | AID 602429; in the data active = inhibition above about 37%
# Target sequence (P63165 whole entry, looked up): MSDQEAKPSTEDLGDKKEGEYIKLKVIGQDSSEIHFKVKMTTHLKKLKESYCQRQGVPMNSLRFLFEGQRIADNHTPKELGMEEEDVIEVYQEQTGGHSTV
# CSN inh – CSN deneddylation inhibition. Q92905. Purified CSN, SCF-Nedd8-OG deneddylation, fluorescence polarization. inhibition, % at 12.5 µM. actives 0.38% (n = 360,000);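 active = pattern-corrected inhibition above about 35%, with an unprinted fluorescence ratio check between 0.5 and 1.5, limit read from the data, passing the limit was not always enough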
#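 Test system: purified human Csn5 enzyme expressed in HEK293T cells. Amount: 0.24 nM enzyme. Reagent: SCFSkp2-Nedd8OG substrate at 10 nM final. Schedule: 90 min incubation of compound, enzyme and substrate at room temperature. Detection: fluorescence polarization. Read-out: % inhibition of substrate cleavage by Csn5.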
# Scp-1 inhibitor – inhibitors of human Scp-1 phosphatase; Q9GZU7; Recombinant Scp1, phosphopeptide, malachite green phosphate absorbance; inhibition, % at 20 µM; actives 0.88% (n = 340,000); AID 493091;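 active = inhibition above about 50% at 20 µM, limit read from the data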
# Target sequence (Q9GZU7 76-261 limits assumed): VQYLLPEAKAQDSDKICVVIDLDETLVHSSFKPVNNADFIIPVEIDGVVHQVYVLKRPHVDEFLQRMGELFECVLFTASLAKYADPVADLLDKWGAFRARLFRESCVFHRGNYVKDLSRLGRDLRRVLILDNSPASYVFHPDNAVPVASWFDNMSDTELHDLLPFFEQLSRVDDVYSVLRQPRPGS
#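 Test system: SCP-1 phosphatase catalytic domain, residues 76-261; measured by: colorimetric phosphate reagent with accelerator and stabiliser, absorbance at 630 nm; timing: enzyme reaction 45 min at room temperature, colour 5 min, stabilisation 30 min; also added: Phosphorylated 17-residue peptide substrate; compound dosing: one concentration, 20 µM, with 1.0% DMSO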
# DNMT1 interf DR – beacon fluorescence artifact, dose response counter-screen. shares compounds with DNMT1 block. molecular beacon fluorescence, spectral interference counter-screen. IC50, µM. 200 tested, under 10 active. AID 602382; call rule not given here
# DNMT1 confirm – confirmation of human DNMT1 inhibitors; inhibition, % at 10 µM; actives 8% (n = 2,300); shares compounds with DNMT1 block; DNMT1 molecular beacon HinP1I cleavage, fluorescence;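 active = average inhibition of at least 30% in the single-concentration confirmation test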
# Beacon interf – beacon fluorescence artifact counter-screen | actives 1% (n = 2,300) | shares compounds with DNMT1 block | activation (fluorescence interference), % at 10 µM | AID 602387 | DNMT1 molecular beacon spectral interference counterscreen, fluorescence 485/520;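 active = activation of at least 30% at 10 µM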;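 note: DNMT1 catalytic domain with a HinP1I cleavage step and a FAM/dabcyl DNA beacon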
# A number is an active result; . = inactive; / = not tested or not shown. Compounds with a hit are over-represented: about 2% of the library has one in this group of screens.
SMILES,DNMT1 block,STEP inh,LMPTP inh,SUMO1 PPI mod,CSN inh,Scp-1 inhibitor,DNMT1 confirm,Beacon interf,others
O=C(COC(=O)c1ccc(NS(=O)(=O)c2cccs2)cc1)NCc1ccco1,92,.,.,40,.,92,71,.,DNMT1 interf DR=.
CSCCC(NC(=O)COc1ccccc1)C(=O)NCc1cccs1 (stereo not drawn),.,.,.,.,.,.,/,/,
COc1ccc(Nc2nc(NC(C)C)nc3ccsc23)cc1OC,.,.,.,.,.,/,/,/,
O=C(O)Cn1ncc2c1-c1ccoc1CC2,89,.,.,.,.,.,.,.,
C(=N\n1c2ccccc2c2ccccc21)/c1ccccc1,.,.,.,.,.,.,/,/,
CC12CCC(C/C1=N\OC(=O)c1c(F)cccc1F)C2(C)C (stereo not drawn),.,.,.,.,.,.,/,/,
O=C1C=C(O)CC(c2ccco2)C1 (stereo not drawn),80,.,.,.,.,.,.,.,
Cc1cc(C(=O)Nc2ccc3c(c2)CCC3)ccc1[N+](=O)[O-],78,.,.,.,.,.,.,.,
COc1cc(/C=C/c2sc3ccccc3[n+]2CCCS(=O)(=O)[O-])ccc1O,.,.,.,.,.,.,/,/,
O=C(Nc1cc(Cl)ccc1N1CCOCC1)c1ccncc1,80,.,.,.,.,.,.,.,
CN(CC(=O)Nc1ccc(F)cc1[N+](=O)[O-])Cc1ccccc1,.,.,.,.,.,.,/,/,
CC1=NN(c2ccccc2)C(=O)C1/C=C1\NC(=S)NC1=O (stereo not drawn),90,.,.,.,.,.,38,.,DNMT1 interf DR=.
COc1cccc(N(C(=O)Cn2nnc(-c3ccc(Cl)cc3)n2)C(C(=O)NCC2CCCO2)c2ccc(C)cc2)c1 (stereo not drawn),59,.,.,.,.,.,.,.,
COCCCn1c(C(=O)Nc2ccc3c(c2)OCO3)cc2c(=O)n3cccc(C)c3nc21,83,.,.,.,42,/,.,.,
CCOC(=O)C1=CN(Cc2cccc(F)c2)S(=O)(=O)N(C)C1c1cccc(OC)c1 (stereo not drawn),.,.,.,.,.,.,/,/,
COc1cc(-c2noc(C)c2/C=C/c2cccc([N+](=O)[O-])c2)cc(OC)c1OC,.,.,.,.,.,.,/,/,
CC(C)c1nc(SCC(=O)Nc2c[nH]c(=O)[nH]c2=O)c2cnn(-c3ccccc3)c2n1,53,.,.,.,.,.,.,.,
COc1ccc(-c2csc3nc(-c4ccc(C)cc4)oc(=O)c23)cc1OC,85,.,.,.,.,.,.,.,
COc1cc(C(=O)Nc2c(C(=O)O)[nH]c3ccc(Br)cc23)cc(OC)c1OC,.,.,.,.,.,.,/,/,
Cc1ccc(/C=C2\SC(=S)N(c3cccnc3)C2=O)cc1,.,.,.,.,.,.,/,/,
Cc1nc2c(=O)[nH]c(=S)[nH]c2[nH]c1=O,79,.,.,55,.,96,.,.,
Cc1ccc(C(=O)NCC(=O)Nc2ccc3c(c2)CCC3)cc1C,.,.,.,.,.,.,/,/,
CC1=CC(C)(C)NC(=S)N1C(C)c1ccccc1 (stereo not drawn),.,.,.,.,.,.,/,/,
O=C(COC(=O)c1ccccc1Cl)NCc1ccco1,85,.,.,.,.,.,.,.,

# Compound activity: PubChem, Sanford-Burnham Center for Chemical Genomics
